Measured values: ChEMBL document CHEMBL1124107, “Antihypertensive thiadiazoles. 1. Synthesis of some 2-aryl-5-hydrazino-1,3,4-thiadiazoles with vasodilator activity” (1988)

Key:
[1] = tested on: Rattus norvegicus; assay: Maximum percentage reduction in mean blood pressure in metacorticoid (DOCA) hypertensive rats at a standard oral dose of 100 mg/kg; assay type: functional
Method in brief: (§1)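 DOCA hypertensive rats, n = 3-5. Food removed 18 h before oral dosing; ip injections given to unstarved animals. Blood pressure recorded by pressure transducer under minimal restraint, twice before dosing with drug or isotonic saline vehicle, then at 1, 2, 3, 5 and 22 h. MABP taken as diastolic plus one-third pulse pressure.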

[2] = species on record: Rattus norvegicus; assay: Increase in diastolic blood pressure at 6 Htz electrical stimulation in the pithed rats; assay type: functional, Artery
Method in brief: (§2)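 Male rats (200-300 g) pretreated ip with drug or isotonic saline, groups of five, 1 or 2 h before pithing. Halothane anesthesia, tracheal cannulation, CNS destroyed via left orbit and spinal cord, artificial respiration with room air at 50 strokes/min. Pressor responses to iv noradrenaline (0.1-1.0 ug/kg), iv angiotensin (0.03-0.3 ug/kg), or whole sympathetic outflow stimulation.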

[3] = tested on: Rattus norvegicus; assay: Maximum percentage reduction in mean blood pressure in metacorticoid (DOCA) hypertensive rats at a standard oral dose of 50 mg/kg; assay type: functional; method in brief: as §1
[4] = tested on: Rattus norvegicus; assay: Increase in diastolic blood pressure at 0.3 ug/kg intravenous dosing of noradrenaline in pithed rats; assay type: functional, Artery; method in brief: as §2
[5] = species on record: Rattus norvegicus; assay: Increase in diastolic blood pressure at 1 Htz electrical stimulation in the pithed rats; assay type: functional, Artery; method in brief: as §2
[6] = species on record: Rattus norvegicus; assay: Increase in diastolic blood pressure at 3 Htz electrical stimulation in the pithed rats; assay type: functional, Artery; method in brief: as §2
[7] = tested on: Rattus norvegicus; assay: Maximum percentage reduction in mean blood pressure in metacorticoid (DOCA) hypertensive rats at a standard oral dose of 25 mg/kg; assay type: functional; method in brief: as §1
[8] = tested on: Rattus norvegicus; assay: Increase in diastolic blood pressure at 0.3 ug/kg intravenous dosing of angiotensin in pithed rats; assay type: functional, Artery; method in brief: as §2
[9] = tested on: Rattus norvegicus; assay: Increase in diastolic blood pressure at 0.1 ug/kg intravenous dosing of noradrenaline in pithed rats; assay type: functional, Artery; method in brief: as §2
[10] = tested on: Rattus norvegicus; assay: Increase in diastolic blood pressure at 1.0 ug/kg intravenous dosing of noradrenaline in pithed rats; assay type: functional, Artery; method in brief: as §2
[11] = tested on: Rattus norvegicus; assay: Increase in diastolic blood pressure at 0.03 ug/kg intravenous dosing of angiotensin in pithed rats; assay type: functional, Artery; method in brief: as §2
[12] = tested on: Rattus norvegicus; assay: Increase in diastolic blood pressure at 0.1 ug/kg intravenous dosing of angiotensin in pithed rats; assay type: functional, Artery; method in brief: as §2
[13] = tested on: Rattus norvegicus; assay: Increase in diastolic blood pressure for 0.1 ug/kg intravenous dosing of noradrenaline in pithed rats; assay type: functional, Artery; method in brief: as §2
[14] = tested on: Rattus norvegicus; assay: Maximum percentage reduction in mean blood pressure and heart rate in metacorticoid (DOCA) hypertensive rats at a standard oral dose of 50 mg/kg; assay type: functional; method in brief: as §1
[15] = tested on: Rattus norvegicus; assay: Increase in diastolic blood pressure for 0.1 ug/kg intravenous dosing of angiotensin in pithed rats; assay type: functional, Artery; method in brief: as §2
[16] = tested on: Rattus norvegicus; assay: Increase in diastolic blood pressure for 0.3 ug/kg intravenous dosing of noradrenaline in pithed rats; assay type: functional, Artery; method in brief: as §2
[17] = tested on: Rattus norvegicus; assay: Increase in diastolic blood pressure for 0.3 ug/kg intravenous dosing of angiotensin in pithed rats; assay type: functional, Artery; method in brief: as §2
[18] = tested on: Rattus norvegicus; assay: Increase in diastolic blood pressure for 1.0 ug/kg intravenous dosing of noradrenaline in pithed rats; assay type: functional, Artery; method in brief: as §2
[19] = species on record: Rattus norvegicus; assay: Increase in diastolic blood pressure for 1 Htz electrical stimulation in the pithed rats; assay type: functional, Artery; method in brief: as §2
[20] = species on record: Rattus norvegicus; assay: Increase in diastolic blood pressure for 3 Htz electrical stimulation in the pithed rats; assay type: functional, Artery; method in brief: as §2
[21] = tested on: Rattus norvegicus; assay: Increase in diastolic blood pressure for 0.03 ug/kg intravenous dosing of angiotensin in pithed rats; assay type: functional, Artery; method in brief: as §2
[22] = species on record: Rattus norvegicus; assay: Increase in diastolic blood pressure for 6 Htz electrical stimulation in the pithed rats; assay type: functional, Artery; method in brief: as §2
[23] = tested on: Rattus norvegicus; assay: Maximum percentage reduction in mean blood pressure and heart rate in metacorticoid (DOCA) hypertensive rats at a standard oral dose of 25 mg/kg; assay type: functional; method in brief: as §1
[24] = tested on: Rattus norvegicus; assay: Maximum percentage reduction in mean blood pressure and heart rate in metacorticoid (DOCA) hypertensive rats at a standard oral dose of 100 mg/kg

Cl.NNc1nnc(-c2ccccc2[N+](=O)[O-])s1
Reduction [1]: 26%

Cl.NNc1nnc(-c2ccccc2F)s1
Reduction [1]: 31%

Cl.NNc1nnc(-c2ccccc2Cl)s1
Reduction [1]: 21%

COc1cccc(OC)c1-c1nnc(NN)s1.Cl
Reduction [1]: 33%

Cl.NNc1nnc(-c2cccs2)s1
Reduction [1]: 35%

Cc1ccsc1-c1nnc(NN)s1.Cl
Reduction [1]: 48%

Cc1cc(F)ccc1-c1nnc(NN)s1.Cl
Reduction [1]: 58%

Cl.NNc1nnc(-c2ccccc2-c2ccccc2)s1
Reduction [1]: 18%

C[S+]([O-])c1ccccc1-c1nnc(NN)s1.Cl (stereo unspecified)
Increase in blood pressure [2]: 47 mmHg
Reduction [3]: 45%
Increase in blood pressure [4]: 10 mmHg
Increase in blood pressure [5]: 19 mmHg
Increase in blood pressure [6]: 34 mmHg
Reduction [7]: 31%
Increase in blood pressure [8]: 29 mmHg
Increase in blood pressure [9]: 6 mmHg
Increase in blood pressure [10]: 21 mmHg
Increase in blood pressure [11]: 4 mmHg
Increase in blood pressure [12]: 11 mmHg

Cc1cccc(C)c1-c1nnc(NN)s1.Cl
Reduction [1]: 54%

COc1ccccc1-c1nnc(NN)s1.Cl
Reduction [3]: 39%
Reduction [1]: 46%

CCc1ccccc1-c1nnc(NN)s1.Cl
Increase in blood pressure [2]: 32 mmHg
Reduction [3]: 54%
Increase in blood pressure [4]: 14 mmHg
Increase in blood pressure [5]: 14 mmHg
Increase in blood pressure [6]: 25 mmHg
Reduction [7]: 42%
Increase in blood pressure [8]: 25 mmHg
Increase in blood pressure [9]: 8 mmHg
Increase in blood pressure [10]: 22 mmHg
Increase in blood pressure [11]: 2 mmHg
Increase in blood pressure [12]: 6 mmHg

Cc1ccccc1-c1nnc(NN)s1.Cl
Increase in blood pressure [13]: 10 mmHg
Reduction [14]: 48%
Increase in blood pressure [15]: 28 mmHg
Increase in blood pressure [16]: 16 mmHg
Increase in blood pressure [17]: 50 mmHg
Increase in blood pressure [18]: 29 mmHg
Increase in blood pressure [19]: 16 mmHg
Increase in blood pressure [20]: 32 mmHg
Increase in blood pressure [21]: 12 mmHg
Increase in blood pressure [22]: 41 mmHg
Reduction [23]: 33%

NNc1nnc(-c2ccco2)s1
Reduction [1]: 39%

CSc1ccccc1-c1nnc(NN)s1.Cl
Reduction [1]: 41%

Cl.NNc1nnc(-c2cccc(C(F)(F)F)c2)s1
Reduction [1]: 21%

Cc1cccc(-c2nnc(NN)s2)c1C.Cl
Reduction [1]: 50%

Cl.NNc1nnc(-c2ccc(C(F)(F)F)cc2)s1
Reduction [1]: 21%

Nc1cc(N2CCCCC2)nc(N)[n+]1[O-] [MINOXIDIL]
Increase in blood pressure [13]: 10 mmHg
Increase in blood pressure [15]: 13 mmHg
Reduction [24]: 42%
Increase in blood pressure [16]: 25 mmHg
Increase in blood pressure [17]: 25 mmHg
Increase in blood pressure [18]: 45 mmHg
Increase in blood pressure [19]: 9 mmHg
Increase in blood pressure [20]: 25 mmHg
Increase in blood pressure [21]: 6 mmHg
Increase in blood pressure [22]: 31 mmHg

CCCOc1ccccc1-c1nnc(NN)s1.Cl
Reduction [1]: 46%

COc1ccc(Cl)c(OC)c1-c1nnc(NN)s1.Cl
Reduction [1]: 53%

Cc1ccc(-c2nnc(NN)s2)cc1C.Cl
Reduction [1]: 22%

COc1cc2nc(N3CCN(C(=O)c4ccco4)CC3)nc(N)c2cc1OC [PRAZOSIN]
Increase in blood pressure [13]: 23 mmHg
Increase in blood pressure [15]: 45 mmHg
Increase in blood pressure [16]: 32 mmHg
Increase in blood pressure [17]: 67 mmHg
Increase in blood pressure [18]: 49 mmHg
Increase in blood pressure [19]: 18 mmHg
Increase in blood pressure [20]: 26 mmHg
Increase in blood pressure [21]: 30 mmHg
Increase in blood pressure [22]: 31 mmHg
